Results published in ChEMBL document CHEMBL2157898 (J Med Chem, 2012).

target: T1, Glucagon receptor (Homo sapiens, UniProt P47871); assay: Antagonist activity at human GCGR expressed in CHO cells assessed as inhibition of glucagon-induced cAMP accumulation preincubated for 30 mins prior to glucagon challenge measured after 30 mins post glucagon challenge by liquid scintillation counter; format: functional, cell-based; conditions: not given
Outline: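 CHO cells stably expressing the receptor were grown 3–4 days in IMDM with 10% FBS, 1 mM L-glutamine, pen-strep and 500 ug G418/mL, lifted enzyme-free and resuspended in stimulation buffer. They were preincubated 30 min with compound (final 5% DMSO), then stimulated with glucagon (250 pM) for 30 min at room temperature. Kit detection buffer was added for 3 h and bound radioactivity counted. IC50 is mean ± SD where N ≥ 2.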

T1 sequence (P47871 whole entry): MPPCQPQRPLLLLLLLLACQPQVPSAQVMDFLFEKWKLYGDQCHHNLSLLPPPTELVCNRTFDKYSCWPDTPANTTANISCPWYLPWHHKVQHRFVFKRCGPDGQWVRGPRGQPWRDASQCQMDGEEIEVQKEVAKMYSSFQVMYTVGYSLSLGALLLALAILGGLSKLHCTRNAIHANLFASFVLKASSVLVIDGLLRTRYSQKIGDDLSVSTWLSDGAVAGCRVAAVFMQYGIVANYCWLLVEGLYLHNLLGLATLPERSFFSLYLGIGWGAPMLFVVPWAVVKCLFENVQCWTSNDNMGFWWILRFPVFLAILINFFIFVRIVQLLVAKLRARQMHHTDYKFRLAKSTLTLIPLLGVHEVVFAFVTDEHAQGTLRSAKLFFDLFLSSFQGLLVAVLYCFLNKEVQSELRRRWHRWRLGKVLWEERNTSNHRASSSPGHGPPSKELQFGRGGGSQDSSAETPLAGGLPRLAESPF

| SMILES | IC50 [nM] |
| --- | --- |
| C[C@H](c1ccc(C(=O)NCCC(=O)O)cc1)n1nc(-c2cc(Cl)cc(Cl)c2)cc1-c1ccc2cc(OC(F)(F)F)ccc2c1 | 32.6 |
| CC(c1ccc(C(=O)NCCC(=O)O)cc1)n1nc(-c2cc(Cl)cc(Cl)c2)cc1-c1ccccc1C1CCCCC1 (stereo not given) | 362 |
| CC(c1ccc(C(=O)NCCC(=O)O)cc1)n1nc(-c2cc(Cl)cc(Cl)c2)cc1-c1ccc(OC(F)(F)F)cc1 (stereo not given) | 77.5 |
| CCCOc1ccc(-c2cc(-c3cc(Cl)cc(Cl)c3)nn2C(C)c2ccc(C(=O)NCCC(=O)O)cc2)cc1Cl (stereo not given) | 64.8 |
| COc1ccc2cc(-c3cc(C(C)(C)C)nn3[C@@H](C)c3ccc(C(=O)NCCC(=O)O)cc3)ccc2c1 | 108 |
| O=C(O)CCNC(=O)c1ccc(Cn2nc(-c3cc(Cl)cc(Cl)c3)cc2-c2ccc3c(OC(F)(F)F)cccc3c2)cc1 | 114 |

Next, values leading:

| IC50 [nM] | SMILES |
| --- | --- |
| 7.5 | Cc1ccc2cc(-c3cc(-c4cc(Cl)cc(Cl)c4)nn3[C@@H](C)c3ccc(C(=O)NCCC(=O)O)cc3)ccc2c1 |
| 11.5 | COc1ccc2cc(-c3cc(-c4cc(Cl)ccc4Cl)nn3[C@@H](C)c3ccc(C(=O)NCCC(=O)O)cc3)ccc2c1 |
| 15.8 | COc1ccc2cc(-c3cc(-c4ccc(Cl)c(Cl)c4)nn3[C@@H](C)c3ccc(C(=O)NCCC(=O)O)cc3)ccc2c1 |
| 90.9 | COc1ccc2cc(-c3cc(-c4cc(Cl)cc(Cl)c4)nn3Cc3ccc(C(=O)NCCC(=O)O)cc3)ccc2c1 |
| 63.1 | COc1ccc2cc(-c3cc(C(F)(F)F)nn3[C@@H](C)c3ccc(C(=O)NCCC(=O)O)cc3)ccc2c1 |
| 67.9 | COc1cc(Cl)cc(-c2cc(-c3ccc4cc(OC)ccc4c3)n([C@@H](C)c3ccc(C(=O)NCCC(=O)O)cc3)n2)c1 |
| 11.9 | C[C@@H](c1ccc(C(=O)NCCC(=O)O)cc1)n1nc(-c2cc(Cl)cc(Cl)c2)cc1-c1ccc2cc(OC(F)(F)F)ccc2c1 |

species on record: Homo sapiens; assay: Reduction of plasma glucose level in type2 diabetic patients at 1000 mg, bid relative to baseline; format: functional; conditions: not given

| SMILES | Activity [mg/dL] |
| --- | --- |
| CN(C)C(=N)NC(=N)N [METFORMIN] | 37 |

target: Glucagon-like peptide 1 receptor (Homo sapiens, UniProt P43220); assay: Antagonist activity at human GLP1R expressed in CHO cells assessed as inhibition of glucagon-induced cAMP accumulation preincubated for 30 mins prior to glucagon challenge measured after 30 mins post glucagon challenge by liquid scintillation counter; format: functional, cell-based; conditions: not given
Sequence (P43220 whole entry): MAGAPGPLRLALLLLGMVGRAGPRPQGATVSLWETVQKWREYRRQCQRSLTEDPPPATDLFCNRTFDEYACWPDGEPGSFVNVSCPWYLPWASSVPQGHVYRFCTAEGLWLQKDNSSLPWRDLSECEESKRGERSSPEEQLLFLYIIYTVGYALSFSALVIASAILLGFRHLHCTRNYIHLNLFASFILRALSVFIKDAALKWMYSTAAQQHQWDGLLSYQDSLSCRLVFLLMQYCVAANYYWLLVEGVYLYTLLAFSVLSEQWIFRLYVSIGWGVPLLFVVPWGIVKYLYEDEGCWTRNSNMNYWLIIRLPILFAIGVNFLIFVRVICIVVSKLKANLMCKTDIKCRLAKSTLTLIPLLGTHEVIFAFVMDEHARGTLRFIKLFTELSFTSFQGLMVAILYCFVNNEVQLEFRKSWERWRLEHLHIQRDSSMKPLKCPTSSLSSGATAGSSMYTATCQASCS

| IC50 [nM] | SMILES |
| --- | --- |
| 8200 | COc1ccc2cc(-c3cc(-c4cc(Cl)ccc4Cl)nn3[C@@H](C)c3ccc(C(=O)NCCC(=O)O)cc3)ccc2c1 |

target: Voltage-gated inwardly rectifying potassium channel KCNH2 (Homo sapiens, UniProt Q12809); assay: Binding affinity to human ERG; conditions: not given
Sequence (Q12809 whole entry): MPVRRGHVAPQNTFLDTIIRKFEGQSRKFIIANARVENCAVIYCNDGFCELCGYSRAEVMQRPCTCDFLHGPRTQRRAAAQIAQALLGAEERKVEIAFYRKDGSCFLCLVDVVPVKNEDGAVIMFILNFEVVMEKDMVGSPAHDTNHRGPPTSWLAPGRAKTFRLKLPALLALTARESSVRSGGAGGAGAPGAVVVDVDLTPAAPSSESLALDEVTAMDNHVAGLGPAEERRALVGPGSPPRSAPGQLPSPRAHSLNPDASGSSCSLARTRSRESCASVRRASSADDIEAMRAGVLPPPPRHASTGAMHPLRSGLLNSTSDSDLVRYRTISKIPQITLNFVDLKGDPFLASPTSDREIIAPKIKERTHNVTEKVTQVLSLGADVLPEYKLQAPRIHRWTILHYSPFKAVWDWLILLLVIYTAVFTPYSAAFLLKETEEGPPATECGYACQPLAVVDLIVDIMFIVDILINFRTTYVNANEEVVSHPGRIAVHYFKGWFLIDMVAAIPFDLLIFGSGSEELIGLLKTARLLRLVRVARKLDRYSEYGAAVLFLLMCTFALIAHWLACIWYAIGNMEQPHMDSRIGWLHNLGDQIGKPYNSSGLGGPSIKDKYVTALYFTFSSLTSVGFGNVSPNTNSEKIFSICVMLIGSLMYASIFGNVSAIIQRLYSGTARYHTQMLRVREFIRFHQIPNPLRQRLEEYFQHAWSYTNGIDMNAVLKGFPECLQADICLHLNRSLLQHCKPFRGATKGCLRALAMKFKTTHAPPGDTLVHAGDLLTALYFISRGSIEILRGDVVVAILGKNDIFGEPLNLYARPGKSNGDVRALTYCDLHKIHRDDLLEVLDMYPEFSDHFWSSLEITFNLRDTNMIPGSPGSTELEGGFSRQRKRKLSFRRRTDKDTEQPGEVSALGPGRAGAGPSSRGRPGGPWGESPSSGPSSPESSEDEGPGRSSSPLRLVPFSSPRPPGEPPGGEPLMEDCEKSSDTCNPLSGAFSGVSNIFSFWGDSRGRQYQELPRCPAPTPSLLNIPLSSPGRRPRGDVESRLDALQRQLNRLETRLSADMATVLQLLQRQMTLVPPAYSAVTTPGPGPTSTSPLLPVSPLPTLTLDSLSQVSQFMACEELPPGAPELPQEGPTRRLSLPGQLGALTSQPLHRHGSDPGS

| SMILES | IC50 [nM] |
| --- | --- |
| Cc1ccc2cc(-c3cc(-c4cc(Cl)cc(Cl)c4)nn3[C@@H](C)c3ccc(C(=O)NCCC(=O)O)cc3)ccc2c1 | > 10000 |

target: not listed separately; assay: Displacement of [3H]diltiazem from L-type Ca2+ channel; conditions: not given

| IC50 [nM] | SMILES |
| --- | --- |
| 2100 | Cc1ccc2cc(-c3cc(-c4cc(Cl)cc(Cl)c4)nn3[C@@H](C)c3ccc(C(=O)NCCC(=O)O)cc3)ccc2c1 |
| 8800 | COc1ccc2cc(-c3cc(-c4cc(Cl)ccc4Cl)nn3[C@@H](C)c3ccc(C(=O)NCCC(=O)O)cc3)ccc2c1 |

species on record: Homo sapiens; assay: Reduction of HbA1c level in type2 diabetic patients at 1000 mg, bid relative to baseline; format: functional; set-up: scale not given: the % may be the effect or the level left; conditions: not given

| SMILES | Activity [%] |
| --- | --- |
| CN(C)C(=N)NC(=N)N [METFORMIN] | 0.8 |

system: not listed separately; assay: Drug excretion in bile cannulated rat assessed as elimination of radiolabeled compound in bile at 5 mg/kg, po after 24 hrs; format: ADME, organism-based; set-up: dose 5 mg/kg, route oral; conditions: in vivo

| Drug excretion | SMILES |
| --- | --- |
| Active | [3H]c1c(-c2cc(Cl)cc(Cl)c2)nn([C@@H](C)c2ccc(C(=O)NCCC(=O)O)cc2)c1-c1ccc2c([3H])c(OC)ccc2c1 |

system: not listed separately; assay: Drug excretion in bile cannulated dog assessed as elimination of radiolabeled compound in bile at 5 mg/kg, po after 24 hrs; format: ADME, organism-based, Canis lupus familiaris; set-up: dose 5 mg/kg, route oral; conditions: in vivo

| Drug excretion | SMILES |
| --- | --- |
| Active | [3H]c1c(-c2cc(Cl)cc(Cl)c2)nn([C@@H](C)c2ccc(C(=O)NCCC(=O)O)cc2)c1-c1ccc2c([3H])c(OC)ccc2c1 |

target: T2, Vasoactive intestinal polypeptide receptor 2 (Homo sapiens, UniProt P41587); assay: Antagonist activity at human VPAC2 expressed in CHO cells assessed as inhibition of glucagon-induced cAMP accumulation preincubated for 30 mins prior to glucagon challenge measured after 30 mins post glucagon challenge by liquid scintillation counter; format: functional, cell-based; conditions: not given
T2 sequence (P41587 whole entry): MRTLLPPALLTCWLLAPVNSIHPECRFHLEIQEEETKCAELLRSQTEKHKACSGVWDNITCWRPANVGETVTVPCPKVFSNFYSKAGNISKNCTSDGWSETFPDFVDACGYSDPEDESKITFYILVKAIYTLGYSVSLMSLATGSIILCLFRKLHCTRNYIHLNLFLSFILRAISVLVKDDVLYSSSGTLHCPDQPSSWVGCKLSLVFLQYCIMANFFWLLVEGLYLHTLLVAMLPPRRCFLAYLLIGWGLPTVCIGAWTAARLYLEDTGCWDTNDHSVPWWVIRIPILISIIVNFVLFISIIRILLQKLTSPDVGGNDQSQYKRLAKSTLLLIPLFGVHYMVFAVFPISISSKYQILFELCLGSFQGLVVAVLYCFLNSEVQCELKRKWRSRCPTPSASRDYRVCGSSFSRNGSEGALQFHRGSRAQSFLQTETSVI

| IC50 [nM] | SMILES |
| --- | --- |
| 2600 | COc1ccc2cc(-c3cc(-c4cc(Cl)ccc4Cl)nn3[C@@H](C)c3ccc(C(=O)NCCC(=O)O)cc3)ccc2c1 |
| 1700 | COc1ccc2cc(-c3cc(-c4ccc(Cl)c(Cl)c4)nn3[C@@H](C)c3ccc(C(=O)NCCC(=O)O)cc3)ccc2c1 |

target: T1, Glucagon receptor; assay: Displacement of [125I]glucagon from human GCGR expressed in CHO cells after 3 hrs by scintillation proximity assay; format: cell-based; conditions: not given
Outline: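 Membranes (2−5 μg) from CHO cells expressing human GCGR were incubated 3 h at room temperature. Buffer was 50 mM Tris pH 7.5 with 5 mM MgCl2, 2 mM EDTA, 1% BSA and 12% glycerol, plus WGA-coated SPA beads, 50 pM 125I-glucagon and graded compound (final 2.5% DMSO). Nonspecific binding was defined with 1 μM unlabeled glucagon. IC50 came from nonlinear regression.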

| SMILES | IC50 [nM] |
| --- | --- |
| O=C(O)CCNC(=O)c1ccc(Cn2nc(-c3cc(Cl)cc(Cl)c3)cc2-c2ccccc2OC(F)(F)F)cc1 | 527 |
| C[C@H](c1ccc(C(=O)NCCC(=O)O)cc1)n1nc(-c2cc(Cl)cc(Cl)c2)cc1-c1ccc2cc(OC(F)(F)F)ccc2c1 | 16.6 |
| CC(c1ccc(C(=O)NCCC(=O)O)cc1)n1nc(-c2cc(Cl)cc(Cl)c2)cc1-c1ccccc1C1CCCCC1 (stereo not given) | 337 |
| CC(c1ccc(C(=O)NCCC(=O)O)cc1)n1nc(-c2cc(Cl)cc(Cl)c2)cc1-c1ccc(OC(F)(F)F)cc1 (stereo not given) | 100 |
| CCCOc1ccc(-c2cc(-c3cc(Cl)cc(Cl)c3)nn2C(C)c2ccc(C(=O)NCCC(=O)O)cc2)cc1Cl (stereo not given) | 16 |
| COc1ccc2cc(-c3cc(C(C)(C)C)nn3[C@@H](C)c3ccc(C(=O)NCCC(=O)O)cc3)ccc2c1 | 81.8 |
| O=C(O)CCNC(=O)c1ccc(Cn2nc(-c3cc(Cl)cc(Cl)c3)cc2-c2ccc3c(OC(F)(F)F)cccc3c2)cc1 | 40.5 |

The remaining lines, values ahead:

| IC50 [nM] | SMILES |
| --- | --- |
| 4.6 | Cc1ccc2cc(-c3cc(-c4cc(Cl)cc(Cl)c4)nn3[C@@H](C)c3ccc(C(=O)NCCC(=O)O)cc3)ccc2c1 |
| 7.5 | COc1ccc2cc(-c3cc(-c4cc(Cl)ccc4Cl)nn3[C@@H](C)c3ccc(C(=O)NCCC(=O)O)cc3)ccc2c1 |
| 5.2 | COc1ccc2cc(-c3cc(-c4ccc(Cl)c(Cl)c4)nn3[C@@H](C)c3ccc(C(=O)NCCC(=O)O)cc3)ccc2c1 |
| 15.6 | COc1ccc2cc(-c3cc(-c4cc(Cl)cc(Cl)c4)nn3Cc3ccc(C(=O)NCCC(=O)O)cc3)ccc2c1 |
| 15.3 | COc1ccc2cc(-c3cc(C(F)(F)F)nn3[C@@H](C)c3ccc(C(=O)NCCC(=O)O)cc3)ccc2c1 |
| 14.8 | COc1cc(Cl)cc(-c2cc(-c3ccc4cc(OC)ccc4c3)n([C@@H](C)c3ccc(C(=O)NCCC(=O)O)cc3)n2)c1 |
| 2.5 | C[C@@H](c1ccc(C(=O)NCCC(=O)O)cc1)n1nc(-c2cc(Cl)cc(Cl)c2)cc1-c1ccc2cc(OC(F)(F)F)ccc2c1 |

target: T3, Gastric inhibitory polypeptide receptor (Homo sapiens, UniProt P48546); assay: Antagonist activity at human GIPR expressed in CHO cells assessed as inhibition of glucagon-induced cAMP accumulation preincubated for 30 mins prior to glucagon challenge measured after 30 mins post glucagon challenge by liquid scintillation counter; format: functional, cell-based; conditions: not given
T3 sequence (P48546 whole entry): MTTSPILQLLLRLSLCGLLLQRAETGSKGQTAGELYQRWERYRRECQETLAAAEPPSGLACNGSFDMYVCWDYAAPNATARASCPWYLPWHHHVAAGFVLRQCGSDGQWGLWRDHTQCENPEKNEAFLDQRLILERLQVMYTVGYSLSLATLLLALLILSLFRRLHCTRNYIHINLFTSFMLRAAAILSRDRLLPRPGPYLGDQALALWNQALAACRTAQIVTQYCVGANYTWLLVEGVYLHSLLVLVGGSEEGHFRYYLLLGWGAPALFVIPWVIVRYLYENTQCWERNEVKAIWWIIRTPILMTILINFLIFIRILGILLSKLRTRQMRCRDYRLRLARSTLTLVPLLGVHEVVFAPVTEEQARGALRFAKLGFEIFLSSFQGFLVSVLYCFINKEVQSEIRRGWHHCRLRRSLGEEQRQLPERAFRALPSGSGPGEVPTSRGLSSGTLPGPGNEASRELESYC
Outline: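 CHO cells expressing human GIPR were handled as for the GCGR cAMP assay: preincubation with compound for 30 min in final 5% DMSO, agonist stimulation for 30 min at room temperature, and radiometric cAMP detection after 3 h with kit detection buffer. Results are IC50 values.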

| SMILES | IC50 [nM] |
| --- | --- |
| C[C@H](c1ccc(C(=O)NCCC(=O)O)cc1)n1nc(-c2cc(Cl)cc(Cl)c2)cc1-c1ccc2cc(OC(F)(F)F)ccc2c1 | 1130 |
| CCCOc1ccc(-c2cc(-c3cc(Cl)cc(Cl)c3)nn2C(C)c2ccc(C(=O)NCCC(=O)O)cc2)cc1Cl (stereo not given) | 478 |
| O=C(O)CCNC(=O)c1ccc(Cn2nc(-c3cc(Cl)cc(Cl)c3)cc2-c2ccc3c(OC(F)(F)F)cccc3c2)cc1 | 1980 |

More lines, now with the values ahead:

| IC50 [nM] | SMILES |
| --- | --- |
| 753 | Cc1ccc2cc(-c3cc(-c4cc(Cl)cc(Cl)c4)nn3[C@@H](C)c3ccc(C(=O)NCCC(=O)O)cc3)ccc2c1 |
| 1840 | COc1ccc2cc(-c3cc(-c4cc(Cl)ccc4Cl)nn3[C@@H](C)c3ccc(C(=O)NCCC(=O)O)cc3)ccc2c1 |
| 2420 | COc1ccc2cc(-c3cc(-c4ccc(Cl)c(Cl)c4)nn3[C@@H](C)c3ccc(C(=O)NCCC(=O)O)cc3)ccc2c1 |
| 5000 | COc1cc(Cl)cc(-c2cc(-c3ccc4cc(OC)ccc4c3)n([C@@H](C)c3ccc(C(=O)NCCC(=O)O)cc3)n2)c1 |
| 307 | C[C@@H](c1ccc(C(=O)NCCC(=O)O)cc1)n1nc(-c2cc(Cl)cc(Cl)c2)cc1-c1ccc2cc(OC(F)(F)F)ccc2c1 |
